Data published in ChEMBL document CHEMBL1125197, “Studies on uricosuric diuretics. 4. Three-dimensional structure-activity relationships and receptor mapping of (aryloxy)acetic acid diuretics” (1991).

Tested on: Rattus norvegicus
Assay: Diuretic activity after peroral administration of 100 mg/Kg in rats
Type: functional, Urine
Outline: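 Seven-week-old Wistar–Imamichi rats, fasted 24 h, in groups of five matched for urine output; forced urination before dosing. Oral dose of 100 mg/kg, suspended in physiological saline with 3% gum arabic at 25 mL/kg. Controls received vehicle alone. Animals kept fasted in separate metabolic cages, with urine collected for 6 h. Urine volume expressed as % of control (100%).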

Structure (SMILES)	Relative activity [%]
O=C(c1cccs1)c1cc2c(c(Cl)c1Cl)O[C@H](C(=O)O)C2	400
C[C@]1(c2ccccc2)Cc2cc(OCC(=O)O)c(Cl)c(Cl)c2C1=O	350
O=C(c1cccs1)c1cc2c(c(Cl)c1Cl)O[C@@H](C(=O)O)C2	<100
C[C@@]1(c2ccccc2)Cc2cc(OCC(=O)O)c(Cl)c(Cl)c2C1=O	200
O=C(O)COc1ccc2c(-c3ccccc3F)noc2c1Cl	250
O=C(O)C1Cc2cc3c(-c4ccccc4)noc3c(Cl)c2O1 (stereo not drawn)	300
O=C(O)C1Cc2cc(-c3noc4ccccc34)c(Cl)c(Cl)c2O1 (stereo not drawn)	300
O=C(O)C1Cc2c(c(Cl)c(Cl)c3nc(-c4ccccc4)oc23)O1 (stereo not drawn)	450
O=C(O)C1Cc2c(c(Cl)cc3c(=O)c4ccccc4oc23)O1 (stereo not drawn)	300
O=C(O)C1Oc2cc3c(-c4ccccc4)noc3c(Cl)c2O1 (stereo not drawn)	450
O=C(O)C1Oc2c(Cl)cc3c(-c4ccccc4)noc3c2O1 (stereo not drawn)	160
O=C(O)COc1cc2oc3ccccc3c(=O)c2cc1Cl	200
O=C(O)C1Cc2cc3c(=O)c4ccccc4oc3c(Cl)c2O1 (stereo not drawn)	200
O=C(O)COc1cc2c(=O)c3ccccc3oc2cc1Cl	200
O=C(O)C1Cc2c(c(Cl)cc3c(-c4ccccc4)noc23)O1 (stereo not drawn)	120
O=C(c1cccs1)c1cc2c(c(Cl)c1Cl)OC(C(=O)O)C2 (racemic)	350
CC1(c2ccccc2)Cc2cc(OCC(=O)O)c(Cl)c(Cl)c2C1=O (racemic) [INDACRINONE]	300
O=C(O)COc1ccc(C(=O)c2cccs2)c(Cl)c1Cl [TICRYNAFEN]	160
